{"source": "paper PMC10339699", "about": "(Clinical and Translational Science, 2023)", "key": {"[1]": {"assay": "Part 1: plasma PK of rilzabrutinib after single oral 400 mg tablet", "assay_type": "in vivo, human"}, "[2]": {"assay": "Part 1: plasma PK of [14C]‐rilzabrutinib after i.v. microtracer dose", "assay_type": "in vivo", "conditions": "male, human, iv, 100 ug"}, "[3]": {"assay": "Part 1: absolute oral bioavailability", "assay_type": "in vivo", "conditions": "male, human, plasma, 400 mg", "procedure,_shortened": "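Healthy subjects (n = 8) fasted overnight 10 h, then took a 400 mg oral tablet with 240 mL water. At 120 min, ~100 μg [14C]-labelled microtracer (~1 μCi) was given as an ~2-min i.v. push. K2 EDTA plasma was analysed by acetonitrile precipitation and LC-MS/MS (0.100–100 ng/mL). Noncompartmental AUC used linear-up/log-down. F was the GLSM oral/i.v. ratio with 90% CI, from a model with formulation fixed and subject random.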"}, "[4]": {"assay_type": "in vivo, human"}, "[5]": {"assay": "Part 2: total radioactivity PK in plasma and whole blood", "assay_type": "in vivo, human", "conditions": "part 2, plasma total radioactivity"}, "[6]": {"assay_type": "in vivo, human", "remark": "listed apart in the source"}, "[7]": {"assay": "Part 2: urinary excretion of unchanged rilzabrutinib", "assay_type": "in vivo, human"}, "Safety and tolerability": {"assay": "Safety and tolerability", "assay_type": "in vivo, human"}, "pH‐dependent solubility": {"assay": "pH‐dependent solubility", "assay_type": "physicochemical"}, "gut flora": {"system": "gut flora", "assay": "Gut flora metabolism in vitro", "assay_type": "in vitro ADME", "conditions": "in vitro studies (unpublished data)"}, "[8]": {"conditions": "previous bioavailability study; ref PRN1008‐006, unpublished data; cited from earlier work"}, "BTK": {"system": "BTK", "conditions": "within 4 h of dosing, multiple dosing; cited from earlier work"}, "[9]": {"conditions": "male, human, plasma, po, 400 mg"}, "[10]": {"conditions": "part 1, oral 400 mg tablet (test), mixed‐effect model"}, "[11]": {"conditions": "part 1, single oral 400 mg tablet, dose normalized, geometric mean (CV)"}, "[12]": {"conditions": "bile collection subjects, through the last collection interval"}, "[13]": {"conditions": "non‐bile collection subjects, through the last collection interval"}}, "note": "Where two headings read alike, the source gives them in different places.", "data": [{"smiles": "CC(C)(/C=C(\\C#N)C(=O)N1CCC[C@@H](n2nc(-c3ccc(Oc4ccccc4)cc3F)c3c(N)ncnc32)C1)N1CCN(C2COC2)CC1", "note": "[rilzabrutinib]", "values": [{"measurement": "Delay in T max for tablet formulation as compared to liquid formulation", "setting": "[1]; 400 mg tablet (part 1) versus 300 mg solution (part 2)", "result": 1, "unit": "h"}, {"measurement": "AUC(0-inf)", "setting": "[1]; [9]", "result": 336, "unit": "ng·h/mL"}, {"measurement": "AUC(0-t)", "setting": "[1]; [9]", "result": 334, "unit": "ng·h/mL"}, {"measurement": "Cmax", "setting": "[1]; [9]", "result": 108, "unit": "ng/mL"}, {"measurement": "Tmax", "setting": "[1]; [9]", "result": 2.03, "unit": "h"}, {"measurement": "DN AUC0–inf, GLSM", "setting": "[1]; [10]", "result": 0.839, "unit": "ng·h/mL/mg"}, {"measurement": "DN AUC0–last, GLSM", "setting": "[1]; [10]", "result": 0.835, "unit": "ng·h/mL/mg"}, {"measurement": "DN AUC0–inf", "setting": "[1]; [11]", "result": "0.839 (62.2) [n = 8] h ng/mL/mg"}, {"measurement": "DN AUC0–last", "setting": "[1]; [11]", "result": "0.835 (62.7) [n = 8] h ng/mL/mg"}, {"measurement": "Vd", "setting": "[2]", "result": 149, "unit": "L"}, {"measurement": "clearance", "setting": "[2]", "result": 968, "unit": "mL/min"}, {"measurement": "bioavailability", "setting": "[3]", "result": "< 5", "unit": "%"}, {"measurement": "half-life", "setting": "[4]; male, human, plasma, po, 300 mg", "result": 2.45, "unit": "h"}, {"measurement": "CL/F", "setting": "[4]; part 2, single oral 300 mg solution, geometric mean (CV)", "result": 904, "unit": "L/h"}, {"measurement": "Circulating metabolite identified", "setting": "[5]", "result": "thiocyanate"}, {"measurement": "Administered radioactivity recovered in the first 192 h postdose", "setting": "[6]; bile collection subjects", "result": 87.1, "unit": "%"}, {"measurement": "Administered radioactivity recovered in bile, average", "setting": "[6]; bile collection subjects, 3-8 h postdose", "result": 6.29, "unit": "%"}, {"measurement": "Administered radioactivity recovered in feces, average", "setting": "[6]; [12]", "result": 72.7, "unit": "%"}, {"measurement": "Administered radioactivity recovered in urine, average", "setting": "[6]; [12]", "result": 5.42, "unit": "%"}, {"measurement": "Administered radioactivity recovered within the first 168 h of dosing", "setting": "[6]; non‐bile collection subjects", "result": 92.1, "unit": "%"}, {"measurement": "Administered radioactivity recovered in feces, mean", "setting": "[6]; [13]", "result": 87.0, "unit": "%"}, {"measurement": "Administered radioactivity recovered in urine, mean", "setting": "[6]; [13]", "result": 5.25, "unit": "%"}, {"measurement": "CL renal", "setting": "[7]; male, human, urine and plasma, po, 300 mg", "result": 4.05, "unit": "mL/min"}, {"measurement": "f eu (percentage of dose excreted in urine as unchanged drug)", "setting": "[7]; unchanged rilzabrutinib in urine, 0–312 h, 300 mg oral, geometric mean (CV)", "result": 3.02, "unit": "%"}, {"measurement": "Clinical laboratory evaluations, vital signs, 12‐lead electrocardiogram, physical examinations", "setting": "Safety and tolerability; both parts of the study", "result": "no clinically significant findings"}, {"measurement": "Tolerability", "setting": "Safety and tolerability; both parts of the study, healthy male subjects", "result": "well‐tolerated"}, {"measurement": "Deaths, serious adverse events, or TEAEs leading to discontinuation", "setting": "Safety and tolerability; either part of the study", "result": "No deaths, serious adverse events, or treatment emergent adverse events (TEAEs) leading to discontinuation"}, {"measurement": "Severity of TEAEs", "setting": "Safety and tolerability; entire study, except for one moderate TEAE (viral infection) not treatment related", "result": "mild"}, {"measurement": "Total number of TEAEs", "setting": "Safety and tolerability; part 1", "result": "three"}, {"measurement": "Total number of TEAEs", "setting": "Safety and tolerability; part 2", "result": 13}, {"measurement": "Subjects who reported TEAEs", "setting": "Safety and tolerability; part 2, six of 10 subjects", "result": 60, "unit": "%"}, {"measurement": "solubility", "setting": "pH‐dependent solubility", "result": 40, "unit": "µg/mL"}, {"measurement": "solubility", "setting": "pH‐dependent solubility; aqueous buffer", "result": "> 120000", "unit": "µg/mL"}, {"measurement": "Gut flora metabolism", "setting": "gut flora", "result": "high gut flora metabolism"}, {"measurement": "PK exposure after 300 mg oral solution and 400 mg tablet formulation", "setting": "[8]", "result": "comparable"}, {"measurement": "BTK occupancy", "setting": "BTK", "result": "greater than 90%"}]}]}
